Here are results for 10 compounds from ChEMBL document CHEMBL3351297, “In Vitro Antibacterial Activity of Prenylated Guanidine Alkaloids from Pterogyne nitens and Synthetic Analogues” (2014).

Experiment [1] deals with Staphylococcus aureus. In words: Antimicrobial activity against methicillin-resistant Staphylococcus aureus XU212 assessed as absence of growth after 18 hrs by MTT assay. The format is functional. To be noted: XU212, 18 h. In a few lines:
(§1)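 Strains were pre-grown on nutrient agar for 24 h at 37 °C. Inoculum was 1 × 10^6 cfu/mL in normal saline, set against a 0.5 McFarland standard. Compounds were dissolved in DMSO and serially diluted in cation-adjusted Mueller-Hinton broth (20 mg/L Ca2+, 10 mg/L Mg2+) over 512 to 0.5 mg/L. Plates ran 18 h at 37 °C. MTT was added for 20 min; blue meant growth. MIC is the lowest concentration without growth.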
On the technique in general: Tetrazolium assays rely on reduction of a dye to a coloured formazan, in cell work by metabolically active cells.

The subject of experiment [2] is Staphylococcus aureus. In words: Antimicrobial activity against multi-drug-resistant Staphylococcus aureus SA-1199B expressing NorA efflux pump assessed as absence of growth after 18 hrs by MTT assay. The format is functional. In short, it runs like this:
as §1

The subject of experiment [3] is Staphylococcus aureus. The experiment in a line: Antimicrobial activity against macrolide-resistant Staphylococcus aureus RN4220 assessed as absence of growth after 18 hrs by MTT assay. As to conditions: RN4220, 18 h.
The subject of experiment [4] is Staphylococcus aureus. The experiment in a line: Antimicrobial activity against methicillin-resistant Staphylococcus aureus EMRSA-15 assessed as absence of growth after 18 hrs by MTT assay. The format is functional. As to conditions: EMRSA-15, 18 h. In a few lines: as §1
Experiment [5] deals with Staphylococcus aureus. The experiment in a line: Antimicrobial activity against methicillin-resistant Staphylococcus aureus EMRSA-16 assessed as absence of growth after 18 hrs by MTT assay. The format is functional. To be noted: EMRSA-16, 18 h. In a few lines:
as §1

Experiment [6] has as its system Staphylococcus aureus. The experiment in a line: Antimicrobial activity against Staphylococcus aureus ATCC25943 assessed as absence of growth after 18 hrs by MTT assay. As to conditions: ATCC25943, 18 h. Format: functional. In a few lines:
as §1

Experiment [7] deals with Staphylococcus aureus. The experiment in a line: Bactericidal activity against multi-drug-resistant Staphylococcus aureus SA-1199B expressing NorA efflux pump incubated for 24 hrs followed by transfer to Petri dishes and measured after 24 hrs. As to conditions: read-out: MBC99.9.

SMILES strings stand for the structures. Values after ≈ are worked out from the molar mass of the structure shown.

On to `CC(C)=CCN=C(NCC=C(C)C)NCC=C(C)C`, for which the minimal inhibitory concentration (MIC) with Staphylococcus aureus [1], in the experiment with Staphylococcus aureus [2], in the experiment on Staphylococcus aureus [3], in the experiment on Staphylococcus aureus [4], in the experiment with Staphylococcus aureus [5] and in the experiment on Staphylococcus aureus [6] was > 512 µg/mL throughout.
Turning to `CC(C)=CCC/C(C)=C/CNC(=S)NC/C=C(\C)CCC=C(C)C`, the MIC – broadly, the least concentration at which growth counts as inhibited – with Staphylococcus aureus [1] was 128 µg/mL (≈ 367 µM); with Staphylococcus aureus [2] it was 128 µg/mL (≈ 367 µM); with Staphylococcus aureus [3] it was 128 µg/mL (≈ 367 µM); in the experiment on Staphylococcus aureus [4] it was > 512 µg/mL; in the experiment with Staphylococcus aureus [5] it was 32 µg/mL (≈ 91.8 µM); in the experiment with Staphylococcus aureus [6], 128 µg/mL (≈ 367 µM).
With `CC(C)=CCC/C(C)=C/CNC(=O)NC/C=C(\C)CCC=C(C)C`, the minimum inhibitory concentration (MIC) in the experiment on Staphylococcus aureus [1], in the experiment with Staphylococcus aureus [2], in the experiment on Staphylococcus aureus [3], in the experiment with Staphylococcus aureus [4], in the experiment with Staphylococcus aureus [5] and in the experiment on Staphylococcus aureus [6] was > 512 µg/mL throughout.
`CC(C)=CCC/C(C)=C/C=N/C(N)N`: the MIC is 8 µg/mL (≈ 41 µM) in the experiment on Staphylococcus aureus [1]; 32 µg/mL (≈ 164 µM) with Staphylococcus aureus [2]; 16 µg/mL (≈ 81.9 µM) in the experiment on Staphylococcus aureus [3]; 16 µg/mL (≈ 81.9 µM) in the experiment on Staphylococcus aureus [4]; 8 µg/mL (≈ 41 µM) in the experiment with Staphylococcus aureus [5]; 16 µg/mL (≈ 81.9 µM) in the experiment on Staphylococcus aureus [6].
Take `CC(C)=CCN=C(N)N` [GALEGINE]: the MIC in the experiment on Staphylococcus aureus [1], in the experiment with Staphylococcus aureus [2], with Staphylococcus aureus [3], in the experiment on Staphylococcus aureus [4], in the experiment on Staphylococcus aureus [5] and in the experiment with Staphylococcus aureus [6] was 4 µg/mL (≈ 31.4 µM) each time. Moreover, the MBC with Staphylococcus aureus [7] turned out to be 4 µg/mL (≈ 31.4 µM).
Turning to `CC(C)=CCC/C(C)=C/CNC(=N)NC/C=C(\C)CCC=C(C)C` [NITENSIDINE A], the MIC with Staphylococcus aureus [1] came to 8 µg/mL (≈ 24.1 µM); with Staphylococcus aureus [2], 32 µg/mL (≈ 96.5 µM); in the experiment with Staphylococcus aureus [3] it was 16 µg/mL (≈ 48.3 µM); in the experiment on Staphylococcus aureus [4] it was 16 µg/mL (≈ 48.3 µM); with Staphylococcus aureus [5], 8 µg/mL (≈ 24.1 µM); with Staphylococcus aureus [6], 16 µg/mL (≈ 48.3 µM).
In the case of `CC(C)=CCC/C(C)=C/CN(C)C(=N)N(C)C/C=C(\C)CCC=C(C)C` [NITENSIDINE C], the MIC with Staphylococcus aureus [1] was found to be 8 µg/mL (≈ 22.2 µM); in the experiment with Staphylococcus aureus [2], 32 µg/mL (≈ 89 µM); in the experiment on Staphylococcus aureus [3], 16 µg/mL (≈ 44.5 µM); in the experiment with Staphylococcus aureus [4], 32 µg/mL (≈ 89 µM); with Staphylococcus aureus [5] it was 8 µg/mL (≈ 22.2 µM); with Staphylococcus aureus [6] it was 16 µg/mL (≈ 44.5 µM).
Regarding `CC(C)=C/C=C/C1(C)CCN=C(N)N1` (configuration not stated) [NITENSIDINE E], the MIC is 8 µg/mL (≈ 41.4 µM) in the experiment on Staphylococcus aureus [1]; 32 µg/mL (≈ 166 µM) in the experiment with Staphylococcus aureus [2]; 16 µg/mL (≈ 82.8 µM) in the experiment on Staphylococcus aureus [3]; 32 µg/mL (≈ 166 µM) with Staphylococcus aureus [4]; 8 µg/mL (≈ 41.4 µM) with Staphylococcus aureus [5]; 16 µg/mL (≈ 82.8 µM) in the experiment with Staphylococcus aureus [6].
Consider `CCn1cc(C(=O)O)c(=O)c2cc(F)c(N3CCNCC3)cc21` [NORFLOXACIN], for which the MIC in the experiment on Staphylococcus aureus [1] came out at 8 µg/mL (≈ 25.1 µM); in the experiment with Staphylococcus aureus [2], 32 µg/mL (≈ 100 µM); in the experiment with Staphylococcus aureus [3] it was 0.5 µg/mL (≈ 1.57 µM); in the experiment with Staphylococcus aureus [4] it was 0.5 µg/mL (≈ 1.57 µM); in the experiment with Staphylococcus aureus [5], 128 µg/mL (≈ 401 µM); with Staphylococcus aureus [6] it was 0.5 µg/mL (≈ 1.57 µM).
`CC(C)=CCNC(=N)NCC=C(C)C` [PTEROGYNIDINE]: the MIC in the experiment on Staphylococcus aureus [1], in the experiment on Staphylococcus aureus [2], with Staphylococcus aureus [3], with Staphylococcus aureus [4], in the experiment on Staphylococcus aureus [5] and with Staphylococcus aureus [6] was 4 µg/mL (≈ 20.5 µM) in each case. In the experiment with Staphylococcus aureus [7], the MBC is 4 µg/mL (≈ 20.5 µM).
